Measurements reported in ChEMBL document CHEMBL4706709, “Withanolides from dietary tomatillo suppress HT1080 cancer cell growth by targeting mutant IDH1” (Bioorg Med Chem, 2021).
pIC50, pKd: −log10 of the molar value. The source made the active and inactive calls. The calls are words filed in the database; no cut-off is given here.

Key:
[1] = molecular target: T1, Isocitrate dehydrogenase [NADP] cytoplasmic (Homo sapiens, UniProt O75874, R132H); assay: Inhibition of C-terminal His6-tagged IDH1 R132H mutant (unknown origin) expressed in Escherichia coli BL21 (DE) using alpha-ketoglutarate as substrate preincubated for 10 mins followed by substrate addition and measured at 1 min interval for 20 mins in presence of NADPH
T1 sequence (O75874 2-414 R132H limits assumed): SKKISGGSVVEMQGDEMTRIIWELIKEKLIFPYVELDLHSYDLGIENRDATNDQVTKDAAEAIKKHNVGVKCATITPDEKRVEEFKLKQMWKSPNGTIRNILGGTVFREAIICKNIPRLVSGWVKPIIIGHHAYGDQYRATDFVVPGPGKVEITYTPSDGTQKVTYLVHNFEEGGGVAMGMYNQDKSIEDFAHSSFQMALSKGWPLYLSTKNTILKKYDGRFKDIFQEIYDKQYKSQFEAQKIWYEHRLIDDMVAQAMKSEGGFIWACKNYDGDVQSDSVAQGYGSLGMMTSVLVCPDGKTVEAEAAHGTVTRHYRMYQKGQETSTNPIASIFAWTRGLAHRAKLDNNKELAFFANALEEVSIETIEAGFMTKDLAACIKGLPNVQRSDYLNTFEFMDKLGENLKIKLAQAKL
How it was run: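 His-tagged IDH1 R132H at 2 μM in 50 mM HEPES pH 7.5 with 4 mM MgCl2 and 100 μM NADPH. Compound preincubated with enzyme 10 min, then reaction started with 2 mM α-KG. NADPH consumption read at 340 nm every 1 min for 20 min. IC50 from mean of three independent assays.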

[2] = molecular target: Isocitrate dehydrogenase [NADP] cytoplasmic (Homo sapiens, UniProt O75874); assay: Inhibition of wild-type IDH1 (unknown origin) in presence of sodium(D)-isocitrate and NADP+
Sequence of Isocitrate dehydrogenase [NADP] cytoplasmic (Homo sapiens, UniProt O75874) (O75874 whole entry): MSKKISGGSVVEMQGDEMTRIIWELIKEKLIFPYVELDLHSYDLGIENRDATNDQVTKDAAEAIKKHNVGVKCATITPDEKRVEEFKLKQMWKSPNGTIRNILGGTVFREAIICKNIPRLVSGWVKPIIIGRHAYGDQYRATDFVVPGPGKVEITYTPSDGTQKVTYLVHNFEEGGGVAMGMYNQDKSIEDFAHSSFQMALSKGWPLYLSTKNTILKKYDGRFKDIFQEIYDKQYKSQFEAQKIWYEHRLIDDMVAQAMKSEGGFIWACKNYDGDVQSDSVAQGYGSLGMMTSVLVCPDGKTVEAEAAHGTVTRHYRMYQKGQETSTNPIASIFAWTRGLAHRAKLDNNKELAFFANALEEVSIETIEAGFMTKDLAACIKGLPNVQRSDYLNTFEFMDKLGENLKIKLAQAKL
How it was run: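 Wild-type IDH1 purified at 43 nM in 50 mM HEPES pH 7.5 with 50 μM sodium D-isocitrate, 4 mM MgCl2 and 1 mM NADP+. NADPH production monitored at 340 nm. IC50 from mean of three independent assays.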

[3] = molecular target: T1, Isocitrate dehydrogenase [NADP] cytoplasmic; assay: Binding affinity to C-terminal His6-tagged IDH1 R132H mutant (unknown origin) expressed in Escherichia coli BL21 (DE) measured after 20 mins by Red-NHS fluorescence dye-based microscale thermophoresis analysis
How it was run: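 IDH1 R132H fluorescently labelled (RED kit) and used at 20 nM in 20 mM HEPES pH 7.5 with 0.05% Tween-20. Mixed 1:1 with a ligand dilution series, 20 min at room temperature. Loaded in standard capillaries, 10 min at 25 °C. Thermophoresis read at 20% laser and 100% LED power, Kd fitted from the curve.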

[4] = test system: HT-1080; assay: Antiproliferative activity against human HT-1080 cells assessed as reduction in cell proliferation measured after 48 hrs by CCK8 assay; type: functional, cell-based; settings: HT-1080, 48 h
How it was run: (§1)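 HT1080 cells (IDH1 R132C) in high-glucose DMEM with 10% FBS, 37 °C, 5% CO2. Adherent cells exposed to compound in fresh medium for 48 h, DMSO kept below 0.5%. Viability by CCK8, absorbance at 450 nm. Three repeats.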

[5] = test system: HT-1080; assay: Antiproliferative activity against human HT-1080 cells assessed as reduction in number of EdU-positive cells measured after 24 hrs by EdU and DAPI staining based fluorescence microscopic analysis; type: functional, cell-based; settings: dose 3.25-6.5 µM
How it was run: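 Log-phase HT1080 cells treated 24 h with 3.25 or 6.5 μM compound or DMSO. Then 50 μM EdU in serum-free DMEM for 2 h. Fixed in 4% paraformaldehyde, quenched with glycine, permeabilised with 0.5% Triton X-100. Apollo dye reaction for 30 min, DAPI nuclear counterstain, fluorescence microscopy. Three repeats.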

[6] = test system: HT-1080; assay: Induction of apoptosis in human HT-1080 cells assessed as nuclear fragmentation at 3.25 to 6.5 uM measured after 48 hrs by Hoechst 33258 and DAPI staining based fluorescence microscopic analysis; type: functional, cell-based; settings: dose 3.25-6.5 µM
How it was run: (§2)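 HT1080 cells exposed 48 h to 3.25 or 6.5 μM compound. Blocked 2 h, then stained 30 min with Hoechst 33258. Nuclear morphology viewed by fluorescence microscopy (×200).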

[7] = test system: HT-1080; assay: Induction of apoptosis in human HT-1080 cells assessed as appearance of densely stained nucleus at 3.25 to 6.5 uM measured after 48 hrs by Hoechst 33258 and DAPI staining based fluorescence microscopic analysis; type: functional, cell-based; settings: dose 3.25-6.5 µM; how it was run: as §2
[8] = test system: HT-1080; assay: Induction of apoptosis in human HT-1080 cells assessed as viable cells at 6.5 uM measured after 48 hrs by Annexin V-FITC/propidium iodide staining based flow cytometry (reference value: 66.6%); type: functional; settings: read-out: Activity
[9] = test system: HT-1080; assay: Induction of apoptosis in human HT-1080 cells assessed as early apoptotic cells at 6.5 uM measured after 48 hrs by Annexin V-FITC/propidium iodide staining based flow cytometry (reference value: 0%); type: functional
[10] = test system: HT-1080; assay: Induction of apoptosis in human HT-1080 cells assessed as late apoptotic cells at 6.5 uM measured after 48 hrs by Annexin V-FITC/propidium iodide staining based flow cytometry (reference value: 3.2%); type: functional
[11] = test system: HT-1080; assay: Induction of apoptosis in human HT-1080 cells assessed as necrotic cells at 6.5 uM measured after 48 hrs by Annexin V-FITC/propidium iodide staining based flow cytometry (reference value: 30.2%); type: functional
[12] = test system: Isocitrate dehydrogenase [NADP] cytoplasmic (Homo sapiens), O75874 [R132H]; assay: Inhibition of IDH1 […] assessed as reduction in R-2-HG concentration measured after 48 hrs by LC-MS/MS analysis; type: cell-based; settings: dose 0.94-30 µM
Sequence of Isocitrate dehydrogenase [NADP] cytoplasmic (Homo sapiens), O75874 [R132H] (O75874 whole entry R132H): as the sequence (O75874 whole entry) above, with R132H counted along it
How it was run: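 HT1080 cells treated 48 h with 0.94–30 μM compound or DMSO. Medium diluted in methanol and centrifuged. R-2-HG in the supernatant quantified by LC-MS/MS (ESI, MRM) on a C18 column, gradient of methanol against 10 mM ammonium acetate pH 7.4. Peak area normalised to internal standard, IC50 from the dose–response curve.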

[13] = test system: Isocitrate dehydrogenase [NADP] cytoplasmic (Homo sapiens), O75874 [R132H]; assay: Inhibition of IDH1 […] assessed as down regulation of H3K9me3 expression at 3.25 to 6.5 uM measured after 48 hrs by Western blot analysis; type: cell-based; settings: dose 3.25-6.5 µM
How it was run: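 HT1080 cells in 6-well plates treated 48 h. Lysed in RIPA, protein measured by BCA. Run on 12% SDS-PAGE, blotted to PVDF, blocked in 5% milk 1 h. Probed with H3K9me3 primary antibody, β-actin also available, then HRP secondary.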

[14] = test system: Isocitrate dehydrogenase [NADP] cytoplasmic (Homo sapiens), O75874 [R132H]; assay: Inhibition of IDH1 […] assessed as down regulation of H3K9me3 expression at 6.5 uM measured after 48 hrs by DAPI staining based immunofluorescence microscopic analysis; type: cell-based
How it was run: (§3)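 HT1080 cells on slides exposed 48 h to 3.25 or 6.5 μM compound. Fixed in 4% paraformaldehyde 15 min, permeabilised with 0.1% Triton X-100 for 5 min at 4 °C, blocked 2 h in 5% BSA. Primary antibody (H3K9me3, HIF-1α or p53, 1:100) overnight at 4 °C. Fluorescent secondary (1:500) 1 h in the dark, DAPI counterstain, imaged.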

[15] = test system: Isocitrate dehydrogenase [NADP] cytoplasmic (Homo sapiens), O75874 [R132H]; assay: Inhibition of IDH1 […] assessed as reduction in HIF-1alpha accumulation at 3.25 to 6.5 uM measured after 48 hrs by DAPI staining based immunofluorescence microscopic analysis; type: cell-based; settings: dose 3.25-6.5 µM; how it was run: as §3
[16] = test system: Isocitrate dehydrogenase [NADP] cytoplasmic (Homo sapiens), O75874 [R132H]; assay: Inhibition of IDH1 […] assessed as increase in p53 expression at 3.25 to 6.5 uM measured after 48 hrs by DAPI staining based immunofluorescence microscopic analysis; type: cell-based; settings: dose 3.25-6.5 µM; how it was run: as §3
[17] = test system: HT-1080; assay: Antiproliferative activity against human HT-1080 cells transfected with shIDH1 R132C assessed as reduction in cell proliferation at 1.25 to 10 uM measured after 48 hrs by CCK8 assay; type: functional, cell-based; settings: dose 1.25-10 µM; how it was run: as §1

Compound: C[C@]12C(=O)C=CCC1=CC[C@@H]1[C@@H]2CC[C@]2(O)C(=O)O[C@@]3(C)[C@H]4C[C@]5(C)[C@@H](CO[C@@]16O[C@@]32[C@H]5C6=O)C(=O)O4 [PHYSALIN B]
- pIC50 [1]: 5.90
- pIC50 [2]: < 3.70
- pKd [3]: 4.34

Compound: C[C@@]12C[C@H]3OC(=O)[C@@H]1CO[C@]14O[C@@]5([C@H]2C1=O)[C@@]3(C)OC(=O)[C@@]5(O)CC[C@H]1[C@H]4C[C@H]2O[C@]23CC=CC(=O)[C@]13C
- pIC50 [1]: 6.20
- pIC50 [2]: < 3.70
- pKd [3]: 4.82
- pIC50 [4]: 5.62
- Activity [5]: Dose-dependent effect
- Activity [6]: Active
- Activity [7]: Active
- viability at 6.5 µM [8]: 19.9%
- Activity [9]: 55%
- Activity [10]: 23.9%
- Activity [11]: 1.1%
- inhibition [12]: Dose-dependent effect
- inhibition [13]: Active
- inhibition [14]: Active
- inhibition [15]: Active
- inhibition [16]: Active
- Activity [17]: Active
